SMILES strings stand for the structures. Calls of active or inactive are those of the source. The rule behind the calls is not given here.

In general, MRT refers to the average time that molecules of a dose stay in the body. By AUC(0-inf) is commonly meant total exposure, with the tail of the curve extrapolated. Read a low AUC(0-inf) as low exposure. One may read the half-life as the time in which the quantity being followed falls by half.

The test system of data set [1] is SH-SY5Y. The data set can be described thus: Neuroprotection against H2O2-induced cell death in human SH-SY5Y cells assessed as cell viability at 1 uM preincubated for 6 hrs followed by H2O2 addition and measured after 24 hrs by MTT assay relative to control. The following applies: read-out: Activity. The class given is functional. The gist of the method:
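SH-SY5Y cells pretreated with 1 at 1 or 10 μM, then exposed to 600 μM H₂O₂. Viability by MTT, expressed as % of control. DMSO below 0.1%. Mean ± S.E.M. of three independent experiments.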
In general terms: Formazan colour is commonly taken as a measure of viable cells.

Data set [2] deals with SH-SY5Y. The data set can be described thus: Protection against H2O2-induced mitochondrial dysfunction in human SH-SY5Y cells assessed as mitochondrial membrane potential at 1 uM preincubated for 6 hrs followed by H2O2 addition and measured after 24 hrs by Rh123 staining based flow cytometry (reference value: 26.31 +/- 3.32%). The class given is functional. The gist of the method: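 ΔΨm examined by inverted fluorescence microscopy and flow cytometry after pretreatment (1, 10 μM) and 600 μM H₂O₂. Reported as % of control. Mean ± S.E.M., three independent experiments.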
(Flow cytometry measures light scatter and fluorescence of single cells or particles in a stream.)

The subject of data set [3] is SH-SY5Y. In words: Protection against H2O2-induced apoptosis in human SH-SY5Y cells assessed as early apoptotic cells at 1 uM preincubated for 6 hrs followed by H2O2 addition and measured after 24 hrs by Annexin V-FITC/propidium iodide staining based flow cytometry (reference value: 6.6%). The class given is functional.
In data set [4] the test system is SH-SY5Y. In words: Protection against H2O2-induced apoptosis in human SH-SY5Y cells assessed as late apoptotic cells at 1 uM preincubated for 6 hrs followed by H2O2 addition and measured after 24 hrs by Annexin V-FITC/propidium iodide staining based flow cytometry (reference value: 77.5%). The class given is functional.
For data set [5], the system named is SH-SY5Y. In words: Protection against H2O2-induced apoptosis in human SH-SY5Y cells assessed as late apoptotic cells at 10 uM preincubated for 6 hrs followed by H2O2 addition and measured after 24 hrs by Annexin V-FITC/propidium iodide staining based flow cytometry (reference value: 77.5%). It counts as functional.
Data set [6] deals with SH-SY5Y. The data set can be described thus: Protection against H2O2-induced apoptosis in human SH-SY5Y cells assessed as late apoptotic cells at 10 uM preincubated for 6 hrs followed by H2O2 addition and measured after 24 hrs by Annexin V-FITC/propidium iodide staining based flow cytometry (reference value: 3.5%). The class given is functional.
For data set [7], the system named is SH-SY5Y. The data set can be described thus: Protection against H2O2-induced apoptosis in human SH-SY5Y cells assessed as decrease in cleaved caspase3 expression preincubated for 6 hrs followed by H2O2 addition and measured after 24 hrs by Western blot analysis. It counts as functional, cell-based. The method, boiled down: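 Western blot of Bax, Bcl-2 and cleaved caspase-3 in SH-SY5Y after pretreatment (1, 10 μM) and 600 μM H₂O₂. β-actin internal standard; Bax/Bcl-2 ratio from densitometry. Mean ± S.E.M., three independent experiments.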
On the technique in general: A western blot detects proteins with antibodies after separation by electrophoresis.

The subject of data set [8] is Mus musculus. The data set can be described thus: Anti-parkinson's activity in MPTP-induced C57Bl/6 mouse model of Parkinson's disease assessed as increase in tyrosine hydroxylase expression in substantia nigra at 10 to 20 mg/kg, ig pretreated for 10 days followed by MPTP challenge measured 10 days post MPTP addition by DAB staining based immunohistochemistry method. The class given is functional, organism-based. The gist of the method: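 Tissue taken 10 days after MPTP injection from mice dosed orally with 1 (10 or 20 mg/kg). TH in SNpc and striatum by western blot, and by DAB immunostaining. Three of the mice per group analysed. Mean ± S.D., n = 6 mice/group.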

Data set [9] concerns Mus musculus. The data set can be described thus: Anti-parkinson's activity in MPTP-induced C57Bl/6 mouse model of Parkinson's disease assessed as decrease in cleaved caspase3 expression in striatum at 10 to 20 mg/kg, ig pretreated for 10 days followed by MPTP challenge measured 10 days post MPTP addition by Western blot analysis. The class given is functional, organism-based.

Data set [10] relates to Mus musculus. In words: Anti-parkinson's activity in MPTP-induced C57Bl/6 mouse model of Parkinson's disease assessed as increase in SOD activity in striatum administered intragastrically pretreated for 10 days followed by MPTP challenge measured 10 days post MPTP addition by xanthine oxidase method. It counts as functional, organism-based. The gist of the method:
(§1)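 Striatum and SNpc from MPTP-treated mice dosed orally with 1 at 10 or 20 mg/kg. MDA level and SOD activity measured. Mean ± S.D., n = 6 mice/group.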

Data set [11] has as its system Mus musculus. In words: Anti-parkinson's activity in MPTP-induced C57Bl/6 mouse model of Parkinson's disease assessed as reduction in MDA level in substantia nigra administered intragastrically pretreated for 10 days followed by MPTP challenge measured 10 days post MPTP addition by thiobarbituric acid method. The class given is functional, organism-based. The method, boiled down:
as §1

Data set [12] is described as follows: Volume of distribution at steady state in Sprague-Dawley rat at 25 mg/kg, po by LC-MS/MS analysis. It counts as ADME, organism-based. The following applies: in vivo. The method, boiled down: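 Male Sprague–Dawley rats (n = 3) dosed i.v. 5 mg/kg (5% DMSO, 2% F68, 93% saline) or p.o. 25 mg/kg (0.5% methylcellulose, 1% Tween 80). Orbital blood at 0.083–24 h (12 points). Plasma concentration–time profiles gave Cl, Vdss, AUC, T1/2, Tmax, Cmax, MRT and absolute F.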

The nature of data set [13]: MRT in Sprague-Dawley rat at 25 mg/kg, po by LC-MS/MS analysis. It counts as ADME, organism-based. The following applies: in vivo. The gist of the method: (§2)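 Male Sprague–Dawley rats dosed with 1 at 5 mg/kg i.v. (vehicle 5% DMSO, 2% F68, 93% saline) or 25 mg/kg p.o. (0.5% methylcellulose with 1% Tween 80). Orbital blood sampled at 0.083–24 h, 12 time points. Plasma PK parameters derived. Mean ± SD, n = 3.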

Data set [14] is described as follows: AUC (0 to infinity) in Sprague-Dawley rat at 5 mg/kg, iv by LC-MS/MS analysis. It counts as ADME, organism-based. Further details: dose 5 mg/kg, route intravenous, time infinity. Conditions: in vivo. The method, boiled down: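 Single intravenous 5 mg/kg dose in 5% DMSO + 2% F68 + 93% saline to male Sprague–Dawley rats (n = 3). Orbital blood samples (100-200 μL) were taken at 12 points over 24 h (0.083 to 24 h). AUC0-∞ was derived from the plasma concentration–time curve and given as mean ± SD.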

Data set [15] in a line: Half life in Sprague-Dawley rat at 5 mg/kg, iv by LC-MS/MS analysis. It counts as ADME, organism-based. Conditions: in vivo. The method, boiled down:
as §2

Data set [16] can be described thus: MRT in Sprague-Dawley rat at 5 mg/kg, iv by LC-MS/MS analysis. The following applies: in vivo. It counts as ADME, organism-based. The method, boiled down: as §2
Data set [17] is described as follows: Activation of PI3K/Akt/mTOR signaling in human SH-SY5Y cells assessed as up regulation of HO-1 expression at 0.1 uM after 24 hrs by Western blot analysis relative to control. The class given is cell-based. The method, boiled down:
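HO-1 western blot in SH-SY5Y cells incubated 24 h with 1 at 0.1, 1 or 10 μM, without H₂O₂. Band densitometry expressed as % of control. Mean ± S.E.M. from three independent experiments.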

Data set [18] is described as follows: Activation of PI3K/Akt/mTOR signaling in human SH-SY5Y cells assessed as up regulation of H2O2-induced HO-1 expression at 10 uM preincubated for 6 hrs followed by H2O2 addition and after 24 hrs by Western blot analysis (reference value: 181.53 +/- 24.67%). The class given is cell-based. The gist of the method:
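SH-SY5Y cells pretreated 6 h with 1 (1 or 10 μM), then exposed to 600 μM H₂O₂ for 24 h. HO-1 measured by western blot with densitometry and expressed as % of control. Mean ± S.E.M., three independent experiments.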

Regarding `COC(=O)[C@H](Cc1ccccc1)NC(=O)/C=C/c1ccc(O)c(O)c1` [N-CAFFEOYL-PHENYLALANINE METHYL ESTER], the viability at 1 µM in the data set with SH-SY5Y [1] came to 68.3%. Also, the Activity in the data set on SH-SY5Y [2] was 79.4%; in the data set with SH-SY5Y [3], 6.3%; in the data set on SH-SY5Y [4], 17.8%; with SH-SY5Y [5], 4.3%; in the data set with SH-SY5Y [6], 1.5%; in the data set on SH-SY5Y [7], “Dose-dependent effect”. In addition, the Activity entry in the data set on Mus musculus [10] is “Dose-dependent effect”; in the data set with Mus musculus [11], “Dose-dependent effect”; in data set [17], 111%; in data set [18] it was 325%. For the same compound, the outcome in the data set with Mus musculus [8] and in the data set on Mus musculus [9] was Active. Also, the Vdss in data set [12] was determined as 5.98 L/kg. Further, the MRT was found to be 3.06 h in [13] and 1.45 h in [16]. The compound further registered an AUC(0-inf) in data set [14] of 3270 ng·h/mL. In data set [15], this compound had a half-life of 0.85 h.

The values above are taken from ChEMBL document CHEMBL4308887, “Synthesis and biological evaluation of clovamide analogues with catechol functionality as potent Parkinson's disease agents in vitro and in vivo” (Bioorg Med Chem Lett, 2019).
